Laboratory results reported in ChEMBL document CHEMBL1129566 (J Med Chem, 1996).
Values after ≈ are worked out from the molar mass of the structure shown.

Experiments:
Staphylococcus aureus [1] = test: In vitro minimum inhibitory concentration required to produce antibacterial activity against Staphylococcus aureus 743 MRSA; assay type: functional
Summary of the method: (§1)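 Two-fold agar dilution on Mueller-Hinton agar. Overnight broth cultures diluted in fresh broth to […]; 10⁴ CFU/spot applied by inoculating apparatus onto plates with graded drug concentrations. Incubated 18 h at 37 °C; MIC taken as the lowest concentration giving complete growth inhibition.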

Enterococcus durans = test: Inhibitory concentration against purified beta-Lactam resistant PBP5 from Enterococcus durans; assay type: functional
Summary of the method: (§2)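 PBPs purified to homogeneity. IC50 measured by competition with fluorescent dansyl-penicillin or a coumarin analogue probe. Protein-bound fluorescence determined after TCA precipitation, filtration on glass fibre filters and drying, read on a fluorimeter.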

Enterococcus faecalis = test: In vitro minimum inhibitory concentration required to produce antibacterial activity against Enterococcus faecalis ATCC 29212; assay type: functional; summary of the method: as §1
[2] = target: T1, Beta-lactamase SHV-1 (Escherichia coli) (UniProt P0AD63); test: Rate of hydrolysis in 0.1 M sodium phosphate buffer at pH=7.0 by Beta lactamase (SHV-4); settings: Proteus vulgaris
T1 sequence (whole entry): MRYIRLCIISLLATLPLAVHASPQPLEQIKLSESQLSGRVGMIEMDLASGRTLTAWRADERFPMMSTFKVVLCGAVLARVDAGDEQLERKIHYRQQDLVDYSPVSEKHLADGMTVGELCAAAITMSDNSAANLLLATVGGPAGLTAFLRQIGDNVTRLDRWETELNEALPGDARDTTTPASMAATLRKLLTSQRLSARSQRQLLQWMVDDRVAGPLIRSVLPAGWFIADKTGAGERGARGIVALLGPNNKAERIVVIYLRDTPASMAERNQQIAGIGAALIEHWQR
Summary of the method: (§3)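 β-Lactamases purified to homogeneity; hydrolysis rate of the cephalosporin substrate measured in 0.1 M sodium phosphate buffer, pH 7.0, by standard methods.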

Escherichia coli [3] = test: Inhibitory concentration against purified penicillin-binding protein(PBP) 1bgamma of Escherichia coli; assay type: functional
Summary of the method: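 PBP purified to homogeneity. IC50 from competition with dansyl-penicillin or a coumarin analogue; protein-bound fluorescence recovered by TCA precipitation and glass-fibre filtration, then read by fluorimetry after drying.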

Escherichia coli [4] = test: In vitro minimum inhibitory concentration required to produce antibacterial activity against Escherichia coli 25922; assay type: functional; summary of the method: as §1
Streptococcus pneumoniae [5] = test: Inhibitory concentration against purified cephalosporin-resistant PBP2x.604 from Streptococcus pneumoniae; assay type: functional; summary of the method: as §2
Enterobacter cloacae = test: In vitro minimum inhibitory concentration required to produce antibacterial activity against Enterobacter cloacae 908SSI; assay type: functional; summary of the method: as §1
[6] = target: T1, Beta-lactamase SHV-1 (Escherichia coli); test: Rate of hydrolysis in 0.1 M sodium phosphate buffer at pH=7.0 by Beta lactamase (SHV-2); summary of the method: as §3
[7] = target: Beta-lactamase (Bacillus licheniformis) (UniProt P00808); test: Rate of hydrolysis in 0.1 M sodium phosphate buffer at pH=7.0 by Beta lactamase (B.l icheniformis 749/C); summary of the method: as §3
Sequence of Beta-lactamase (Bacillus licheniformis) (P00808 whole entry): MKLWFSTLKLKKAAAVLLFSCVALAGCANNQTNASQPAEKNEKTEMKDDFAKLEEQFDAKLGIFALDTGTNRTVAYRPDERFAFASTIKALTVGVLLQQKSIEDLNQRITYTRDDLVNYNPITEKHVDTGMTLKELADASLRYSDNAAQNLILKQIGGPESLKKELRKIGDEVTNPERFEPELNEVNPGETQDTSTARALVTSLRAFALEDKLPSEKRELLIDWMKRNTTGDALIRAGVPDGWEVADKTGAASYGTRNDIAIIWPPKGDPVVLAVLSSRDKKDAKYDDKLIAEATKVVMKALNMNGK

Staphylococcus aureus [8] = test: In vitro minimum inhibitory concentration required to produce antibacterial activity against Staphylococcus aureus 887MSSA; assay type: functional; summary of the method: as §1
Streptococcus pneumoniae [9] = test: Inhibitory concentration against purified cephalosporin-resistant PBP2x.505 from Streptococcus pneumoniae; assay type: functional; summary of the method: as §2
Pseudomonas aeruginosa [10] = test: (§4) In vitro minimum inhibitory concentration required to produce antibacterial activity against Pseudomonas aeruginosa ATCC 27853; assay type: functional
Summary of the method: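 Two-fold agar dilution on Mueller-Hinton agar. Overnight broth cultures diluted in fresh broth, inoculum 10⁴ CFU/spot applied by inoculating apparatus to plates with graded drug concentrations. Plates incubated 18 h at 37 °C. MIC taken as lowest concentration completely inhibiting growth.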

[11] = target: Beta-lactamase TEM (Escherichia coli) (UniProt P62593); test: Rate of hydrolysis in 0.1 M sodium phosphate buffer at pH=7.0 by Beta lactamase (TEM-3); summary of the method: as §3
Sequence of Beta-lactamase TEM (Escherichia coli) (P62593 whole entry): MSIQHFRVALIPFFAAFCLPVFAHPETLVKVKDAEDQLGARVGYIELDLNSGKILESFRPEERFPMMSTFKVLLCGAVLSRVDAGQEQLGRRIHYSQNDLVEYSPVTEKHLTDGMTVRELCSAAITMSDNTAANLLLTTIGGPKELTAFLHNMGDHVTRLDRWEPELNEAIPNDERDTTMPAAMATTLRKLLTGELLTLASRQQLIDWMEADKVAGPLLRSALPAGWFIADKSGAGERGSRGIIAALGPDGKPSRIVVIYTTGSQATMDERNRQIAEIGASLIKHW

[12] = target: Beta-lactamase TEM (Escherichia coli) (UniProt P62593); test: Rate of hydrolysis in 0.1 M sodium phosphate buffer at pH=7.0 by Beta lactamase (TEM-4); summary of the method: as §3
[13] = system: Staphylococcus epidermidis; test: Inhibitory concentration against purified beta-Lactam-resistant PBP2 from Staphylococcus epidermidis; assay type: functional; summary of the method: as §2
Citrobacter freundii = test: In vitro minimum inhibitory concentration required to produce antibacterial activity against Citrobacter freundii 902; assay type: functional; summary of the method: as §1
Streptococcus pneumoniae [14] = test: Inhibitory concentration against purified PBP2x from Streptococcus pneumoniae; assay type: functional; summary of the method: as §2
Streptococcus pneumoniae [15] = test: In vitro minimum inhibitory concentration required to produce antibacterial activity against Streptococcus pneumoniae 1/37(pen r); assay type: functional; summary of the method: as §1
Streptococcus pneumoniae [16] = test: Minimum inhibitory concentration for antibacterial activity against Streptococcus pneumoniae Q19 (pen s); assay type: functional; summary of the method: as §1
Pseudomonas aeruginosa [17] = test: as §4; assay type: functional; summary of the method: as §1; remark: listed apart in the source

Row | MIC (Staphylococcus aureus [1]) | MIC (Enterococcus faecalis) | MIC (Escherichia coli [4]) | MIC (Enterobacter cloacae) | MIC (Staphylococcus aureus [8]) | MIC (Citrobacter freundii) | MIC (Streptococcus pneumoniae [15]) | MIC (Streptococcus pneumoniae [16]) | MIC (Pseudomonas aeruginosa [17]) | SMILES | also measured
1 | 8 µg/mL (≈ 14 µM) | 0.5 µg/mL (≈ 0.876 µM) | 0.5 µg/mL (≈ 0.876 µM) | 1 µg/mL (≈ 1.75 µM) | 1 µg/mL (≈ 1.75 µM) | 0.5 µg/mL (≈ 0.876 µM) | 0.5 µg/mL (≈ 0.876 µM) | ≤ 0.06 µg/mL | > 32 µg/mL | COc1cccc(N2CC/C(=C\C3=C(C(=O)O)N4C(=O)[C@@H](NC(=O)/C(=N\O)c5csc(N)n5)[C@H]4SC3)C2=O)c1 | –
2 | 8 µg/mL (≈ 17.2 µM) | 2 µg/mL (≈ 4.31 µM) | ≤ 0.06 µg/mL | 0.5 µg/mL (≈ 1.08 µM) | 1 µg/mL (≈ 2.15 µM) | 0.5 µg/mL (≈ 1.08 µM) | 2 µg/mL (≈ 4.31 µM) | 0.06 µg/mL (≈ 0.129 µM) | > 16 µg/mL | Nc1nc(/C(=N/O)C(=O)N[C@@H]2C(=O)N3C(C(=O)O)=C(/C=C4\CCNC4=O)CS[C@H]23)cs1 | –
3 | 16 µg/mL (≈ 33.3 µM) | 4 µg/mL (≈ 8.32 µM) | ≤ 0.06 µg/mL | 16 µg/mL (≈ 33.3 µM) | 1 µg/mL (≈ 2.08 µM) | 0.5 µg/mL (≈ 1.04 µM) | 4 µg/mL (≈ 8.32 µM) | 0.06 µg/mL (≈ 0.125 µM) | 8 µg/mL (≈ 16.6 µM) | Nc1nc(/C(=N/O)C(=O)N[C@@H]2C(=O)N3C(C(=O)O)=C(/C=C4\CCN(O)C4=O)CS[C@H]23)cs1 | –
4 | 32 µg/mL (≈ 57.7 µM) | 8 µg/mL (≈ 14.4 µM) | 1 µg/mL (≈ 1.8 µM) | 4 µg/mL (≈ 7.21 µM) | 2 µg/mL (≈ 3.61 µM) | 1 µg/mL (≈ 1.8 µM) | 4 µg/mL (≈ 7.21 µM) | 0.12 µg/mL (≈ 0.216 µM) | > 32 µg/mL | Nc1nc(/C(=N/O)C(=O)N[C@@H]2C(=O)N3C(C(=O)O)=C(/C=C4\CCCN(c5ccccc5)C4=O)CS[C@H]23)cs1 | –
5 | 8 µg/mL (≈ 13 µM) | 8 µg/mL (≈ 13 µM) | 2 µg/mL (≈ 3.25 µM) | 4 µg/mL (≈ 6.51 µM) | 4 µg/mL (≈ 6.51 µM) | 4 µg/mL (≈ 6.51 µM) | 1 µg/mL (≈ 1.63 µM) | ≤ 0.06 µg/mL | 8 µg/mL (≈ 13 µM) | Nc1nc(/C(=N/OC2CCCC2)C(=O)N[C@@H]2C(=O)N3C(C(=O)O)=C(/C=C4\CCN(CC(F)(F)F)C4=O)CS[C@H]23)cs1 | –
6 | 4 µg/mL (≈ 7.19 µM) | 0.5 µg/mL (≈ 0.898 µM) | ≤ 0.06 µg/mL | 0.25 µg/mL (≈ 0.449 µM) | 0.5 µg/mL (≈ 0.898 µM) | ≤ 0.06 µg/mL | 1 µg/mL (≈ 1.8 µM) | 0.12 µg/mL (≈ 0.216 µM) | 4 µg/mL (≈ 7.19 µM) | Nc1nc(/C(=N/O)C(=O)N[C@@H]2C(=O)N3C(C(=O)O)=C(/C=C4\CCN(c5ccc(O)cc5)C4=O)CS[C@H]23)cs1 | –
7 | 4 µg/mL (≈ 6.82 µM) | 32 µg/mL (≈ 54.6 µM) | 1 µg/mL (≈ 1.7 µM) | 4 µg/mL (≈ 6.82 µM) | 4 µg/mL (≈ 6.82 µM) | 2 µg/mL (≈ 3.41 µM) | 0.5 µg/mL (≈ 0.852 µM) | ≤ 0.06 µg/mL | 8 µg/mL (≈ 13.6 µM) | C=CCO/N=C(\C(=O)N[C@@H]1C(=O)N2C(C(=O)O)=C(/C=C3\CCN(CC(F)(F)F)C3=O)CS[C@H]12)c1csc(N)n1 | –
8 | 8 µg/mL (≈ 13.7 µM) | 1 µg/mL (≈ 1.71 µM) | 2 µg/mL (≈ 3.42 µM) | 4 µg/mL (≈ 6.84 µM) | 1 µg/mL (≈ 1.71 µM) | 2 µg/mL (≈ 3.42 µM) | 1 µg/mL (≈ 1.71 µM) | ≤ 0.06 µg/mL | > 32 µg/mL | COc1cccc(CN2CC/C(=C\C3=C(C(=O)O)N4C(=O)[C@@H](NC(=O)/C(=N\O)c5csc(N)n5)[C@H]4SC3)C2=O)c1 | –
9 | 16 µg/mL (≈ 31.7 µM) | 16 µg/mL (≈ 31.7 µM) | 0.5 µg/mL (≈ 0.991 µM) | 1 µg/mL (≈ 1.98 µM) | 1 µg/mL (≈ 1.98 µM) | 0.5 µg/mL (≈ 0.991 µM) | 2 µg/mL (≈ 3.96 µM) | 0.25 µg/mL (≈ 0.495 µM) | > 32 µg/mL | Nc1nc(/C(=N/O)C(=O)N[C@@H]2C(=O)N3C(C(=O)O)=C(/C=C4/CCN(C5CC5)C4=O)CS[C@H]23)cs1 | –

Row | SMILES | MIC (Staphylococcus aureus [1]) | MIC (Enterococcus faecalis) | MIC (Escherichia coli [4]) | MIC (Enterobacter cloacae) | MIC (Staphylococcus aureus [8]) | MIC (Citrobacter freundii) | MIC (Streptococcus pneumoniae [15]) | MIC (Streptococcus pneumoniae [16]) | MIC (Pseudomonas aeruginosa [17]) | also measured
10 | CO/N=C(\C(=O)N[C@@H]1C(=O)N2C(C(=O)O)=C(CSc3nc(=O)c(O)nn3C)CS[C@H]12)c1csc(N)n1 [CEFTRIAXONE] | > 32 µg/mL | > 32 µg/mL | ≤ 0.06 µg/mL | 0.5 µg/mL (≈ 0.902 µM) | 4 µg/mL (≈ 7.21 µM) | 0.25 µg/mL (≈ 0.451 µM) | 2 µg/mL (≈ 3.61 µM) | ≤ 0.06 µg/mL | – | IC50 (Enterococcus durans): > 500000 nM; Activity (M min-1 (M of enzyme)-1) [2]: 3340; IC50 (Escherichia coli [3]): 290 nM; IC50 (Streptococcus pneumoniae [5]): 5500 nM; Activity (M min-1 (M of enzyme)-1) [6]: 2310; Activity (M min-1 (M of enzyme)-1) [7]: 1890; IC50 (Streptococcus pneumoniae [9]): 2500 nM; MIC (Pseudomonas aeruginosa [10]): 16 µg/mL (≈ 28.9 µM); Activity (M min-1 (M of enzyme)-1) [11]: 79; Activity (M min-1 (M of enzyme)-1) [12]: 643; IC50 [13]: 960000 nM; IC50 (Streptococcus pneumoniae [14]): 500 nM
